The results in this text go back to ChEMBL document CHEMBL1134373, “A potent, nonpeptidyl 1H-quinolone antagonist for the gonadotropin-releasing hormone receptor” (J Med Chem, 2001).

As usually defined, the AUC is the area under the concentration-time curve, a measure of exposure. Low readings indicate less exposure, high ones more exposure. In general, half-life refers to the time needed for the level to fall by half in the phase considered. Higher therefore signals slow decline. Broadly, the IC50 is the concentration that inhibits the measured activity by half.

Data set [1] in a line: Area under curve was determined after intravenous administration of a dose of 0.5 mg/kg. The data set is classed as ADME, organism-based. More on the design: dose 0.5 mg/kg, route intravenous. The settings on record: in vivo. In outline: (§1)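 Male rhesus monkeys received a single iv dose in ethanol/PEG400/saline (10/40/50, v/v/v) via the brachiocephalic vein. Femoral vein blood was drawn at 5, 15, 30 min and 1, 2, 4, 6, 8, 24 h. Plasma was extracted with ethyl acetate and assayed by LC/MS/MS against an internal standard (LOQ 2.0 ng/mL). AUC came from linear/log trapezoidal rule with extrapolation by Ct/λ; t1/2 = 0.693/λ; Clp = dose/AUC(0-∞).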

A short description of data set [2]: Area under curve was determined after intravenous administration of a dose of 3 mg/kg. Also noted: dose 3 mg/kg, route intravenous. The data set is classed as ADME, organism-based. The settings on record: in vivo. In outline:
as §1

Data set [3] can be described thus: Half life period was determined after intravenous administration of 0.5 mg/kg. The data set is classed as ADME, organism-based. More on the design: dose 0.5 mg/kg, route intravenous. The following applies: in vivo. In outline: as §1
Data set [4] in a line: Half life period was determined after intravenous administration of 3 mg/kg. The data set is classed as ADME, organism-based. Also noted: dose 3 mg/kg, route intravenous. The settings on record: in vivo. In outline: as §1
The nature of data set [5]: Plasma clearance was determined fter intravenous administration of a dose of 0.5 mg/kg. The data set is classed as ADME, organism-based. More on the design: dose 0.5 mg/kg, route intravenous. The settings on record: read-out: ClP. In outline: as §1
Data set [6] is described as follows: Plasma clearance was determined fter intravenous administration of a dose of 3 mg/kg. The following applies: read-out: ClP. The format is ADME, organism-based. More on the design: dose 3 mg/kg, route intravenous. A digest of the protocol: as §1
Data set [7] has as its target T1, Gonadotropin-releasing hormone receptor (Rattus norvegicus, UniProt P30969).
T1 sequence (P30969 whole entry): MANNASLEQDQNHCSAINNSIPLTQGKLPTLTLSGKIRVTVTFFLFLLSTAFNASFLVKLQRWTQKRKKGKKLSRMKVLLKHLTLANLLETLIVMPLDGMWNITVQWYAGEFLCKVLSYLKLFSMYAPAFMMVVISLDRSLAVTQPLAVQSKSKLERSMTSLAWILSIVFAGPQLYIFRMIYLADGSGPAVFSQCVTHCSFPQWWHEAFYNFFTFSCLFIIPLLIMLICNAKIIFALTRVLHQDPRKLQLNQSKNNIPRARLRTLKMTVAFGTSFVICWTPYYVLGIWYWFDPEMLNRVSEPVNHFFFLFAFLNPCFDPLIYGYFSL
The experiment in a line: In vitro inhibition of binding to GnRH receptor in rat. In outline:
(§2)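 Crude membranes came from rat pituitary (rat) or from CHO-K1 cells stably expressing human GnRH receptor (human). Competition was run against [125I-Tyr5]buserelin (1000 Ci/mmol) in 50 mM Tris-HCl pH 7.5 with 2 mM MgCl2 and 0.1% BSA. IC50 is the concentration giving 50% inhibition of specific binding.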

Data set [8] deals with T1, Gonadotropin-releasing hormone receptor. The experiment in a line: Functional antagonism at GnRH receptor in rat (PI turnover).
In data set [9] the target is T2, Gonadotropin-releasing hormone receptor (Homo sapiens, UniProt P30968).
T2 sequence (P30968 whole entry): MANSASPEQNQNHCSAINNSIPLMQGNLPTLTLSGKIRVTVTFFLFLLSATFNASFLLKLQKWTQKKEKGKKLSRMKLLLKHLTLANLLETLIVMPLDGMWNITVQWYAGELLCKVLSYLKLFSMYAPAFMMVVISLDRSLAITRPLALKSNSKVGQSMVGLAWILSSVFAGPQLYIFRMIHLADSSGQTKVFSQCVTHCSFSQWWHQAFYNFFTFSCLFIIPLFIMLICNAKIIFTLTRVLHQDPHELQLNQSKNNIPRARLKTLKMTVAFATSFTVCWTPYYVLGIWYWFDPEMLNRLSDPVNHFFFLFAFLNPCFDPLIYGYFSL
The experiment in a line: Functional antagonism at the human GnRH receptor (PI turnover). In outline:
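CHO cells stably expressing human GnRH receptor were labelled 48 h with 1 μCi [3H]inositol in inositol-free F12 with 10% dialyzed FBS. After washing with PBS containing 10 mM LiCl, cells were preincubated with graded compound for 2 h at 37 °C. 0.5 nM GnRH was then added for 60 min, followed by formic acid lysis. IC50 is inhibition of GnRH-stimulated PI hydrolysis.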

Data set [10] concerns the target T2, Gonadotropin-releasing hormone receptor. The data set is described as follows: In vitro inhibition of binding to GnRH receptor in human. A digest of the protocol: as §2

`Cc1cc(-c2c(OCC[C@@H]3CCN3)c3cc(C(=O)Nc4ccncn4)c(Cl)cc3[nH]c2=O)cc(C)c1C`: the AUC in [1] was found to be 303 ng·h/mL; in data set [2], 1320 ng·h/mL. The half-life is 9.5 h in data set [3] and 5 h in data set [4]. Also, the clearance was determined as 30 mL/min/kg in data set [5] and 33 mL/min/kg in [6]. The IC50 in data set [7] worked out at 4 nM; in data set [8] it was 81 nM; in data set [9] it was 1 nM; in data set [10], 0.44 nM.
